Source: ChEMBL document CHEMBL1914326, “Synthesis and anticonvulsant properties of new acetamide derivatives of phthalimide, and its saturated cyclohexane and norbornene analogs” (Eur J Med Chem, 2011)
Calls of active or inactive are those of the source. No cut-off for these calls is given here.

Assays:
[1] = tested on: Mus musculus; assay: Anticonvulsant activity in CF1 albino mouse assessed as protection against maximal electroshock at 300 mg/kg, ip after 0.5 hrs; type: functional, organism-based; parameters: dose 300 mg/kg
Summary of the method: (§1)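 Male albino CF-1 mice in groups of eight received i.p. doses of 30, 100 and 300 mg/kg, suspended in 0.5% methylcellulose/water. Maximal electroshock seizures were tested at 0.5 and 4 h, with one additional 0.25 h reading at 100 mg/kg. The minimum dose giving protection was recorded. A dash means no activity at 300 mg/kg.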

[2] = tested on: Mus musculus; assay: Anticonvulsant activity in CF1 albino mouse assessed as protection against maximal electroshock at 300 mg/kg, ip after 4 hrs; type: functional, organism-based; parameters: dose 300 mg/kg; summary of the method: as §1
[3] = tested on: Mus musculus; assay: Neurotoxicity in CF1 albino mouse assessed as motor impairment at 300 mg/kg, ip after 0.5 hrs by rotarod test; type: toxicity, organism-based; parameters: dose 300 mg/kg, route intraperitoneal; conditions: in vivo
Summary of the method: (§2)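 Acute neurotoxicity was scored on the minimal motor impairment rotorod test in male CF-1 mice. Animals in groups of eight were dosed i.p. at 30, 100 or 300 mg/kg in 0.5% methylcellulose/water and examined at 0.5 and 4 h. Untreated controls keep their balance on the rod for a prolonged time. The minimum dose causing impairment was recorded.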

[4] = tested on: Mus musculus; assay: Neurotoxicity in CF1 albino mouse assessed as motor impairment at 300 mg/kg, ip after 4 hrs by rotarod test; type: toxicity, organism-based; parameters: dose 300 mg/kg, route intraperitoneal; conditions: in vivo; summary of the method: as §2
[5] = tested on: Mus musculus; assay: Anticonvulsant activity in CF1 albino mouse assessed as protection against subcutaneous pentylenetetrazole-induced seizures at 300 mg/kg, ip after 4 hrs; type: functional, organism-based; parameters: dose 300 mg/kg
Summary of the method: (§3)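 Male CF-1 mice in groups of eight were dosed i.p. at 30, 100 or 300 mg/kg in 0.5% methylcellulose/water. At 0.5 and 4 h, pentylenetetrazole 85 mg/kg (CD97 dose) was given s.c. This dose produces clonic seizures lasting at least 5 s. The minimum protective dose was recorded, with a top dose of 300 mg/kg.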

[6] = tested on: Mus musculus; assay: Anticonvulsant activity in CF1 albino mouse assessed as protection against subcutaneous pentylenetetrazole-induced seizures at 300 mg/kg, ip after 0.5 hrs; type: functional, organism-based; parameters: dose 300 mg/kg; summary of the method: as §3
[7] = tested on: Mus musculus; assay: Anticonvulsant activity in ip dosed CF1 albino mouse assessed as protection against maximal electroshock after 0.5 hrs; type: functional; conditions: read-out: MED; summary of the method: as §1
[8] = tested on: Mus musculus; assay: Anticonvulsant activity in ip dosed CF1 albino mouse assessed as protection against maximal electroshock after 4 hrs; type: functional; conditions: read-out: MED; summary of the method: as §1

Compound | Activity [1] | Activity [2] | Activity [3] | Activity [4] | Activity [5] | Activity [6] | minimal effective dose [7] [mg/kg] | minimal effective dose [8] [mg/kg]
O=C(CN1C(=O)C2C3C=CC(C3)C2C1=O)N1CCN(c2ccccc2F)CC1 (stereo not given) | inactive | inactive | Non-toxic | Non-toxic | inactive | inactive | – | –
O=C(CN1C(=O)C2CCCCC2C1=O)N1CCN(c2ccccc2)CC1 (stereo not given) | – | inactive | Non-toxic | Non-toxic | inactive | inactive | 300 | –
O=C(CN1C(=O)c2ccccc2C1=O)N1CCN(Cc2ccccc2)CC1 | inactive | inactive | Non-toxic | Non-toxic | inactive | inactive | – | –
O=C(CN1C(=O)c2ccccc2C1=O)N1CCN(CCO)CC1 | inactive | inactive | Non-toxic | Non-toxic | inactive | inactive | – | –
O=C(CN1C(=O)C2C3C=CC(C3)C2C1=O)N1CCN(c2ccccc2)CC1 (stereo not given) | inactive | inactive | Non-toxic | Non-toxic | inactive | inactive | – | –
O=C(CN1C(=O)C2CCCCC2C1=O)N1CCN(CCO)CC1 (stereo not given) | inactive | inactive | Non-toxic | Non-toxic | inactive | inactive | – | –
O=C(CN1C(=O)C2CCCCC2C1=O)N1CCN(c2cccc(Cl)c2)CC1 (stereo not given) | inactive | inactive | Non-toxic | Non-toxic | inactive | inactive | – | –
O=C(CN1C(=O)C2CCCCC2C1=O)N1CCN(c2cccc(C(F)(F)F)c2)CC1 (stereo not given) | – | inactive | Non-toxic | Non-toxic | inactive | inactive | 100 | –
O=C(CN1C(=O)c2ccccc2C1=O)N1CCN(c2cccc(C(F)(F)F)c2)CC1 | inactive | – | Non-toxic | Non-toxic | inactive | inactive | – | 100
O=C(CN1C(=O)c2ccccc2C1=O)N1CCN(c2cccc(Cl)c2)CC1 | inactive | inactive | Non-toxic | Non-toxic | inactive | inactive | – | –
O=C(CN1C(=O)C2C3C=CC(C3)C2C1=O)N1CCN(c2cccc(Cl)c2)CC1 (stereo not given) | inactive | inactive | Non-toxic | Non-toxic | inactive | inactive | – | –
O=C(CN1C(=O)c2ccccc2C1=O)N1CCN(c2ccccc2Cl)CC1 | – | inactive | Non-toxic | Non-toxic | inactive | inactive | 100 | –
O=C(CN1C(=O)c2ccccc2C1=O)N1CCN(c2ccccc2)CC1 | – | inactive | Non-toxic | Non-toxic | inactive | inactive | 100 | –
O=C(CN1C(=O)c2ccccc2C1=O)N1CCN(c2cccc(Cl)c2Cl)CC1 | inactive | – | Non-toxic | Non-toxic | inactive | inactive | – | 100
O=C(CN1C(=O)C2C3C=CC(C3)C2C1=O)N1CCN(Cc2ccccc2)CC1 (stereo not given) | inactive | inactive | Non-toxic | Non-toxic | inactive | inactive | – | –
